Laboratory results reported in ChEMBL document CHEMBL4622869, “Discovery and structure-activity relationships study of positive allosteric modulators of the M3 muscarinic acetylcholine receptor” (Bioorg Med Chem, 2020).

What was measured:
[1] = molecular target: Muscarinic acetylcholine receptor M3 (Rattus norvegicus) (UniProt P08483); test: Positive allosteric modulation of muscarinic acetylcholine receptor M3 in Sprague-Dawley rat urinary bladder assessed as increase in 8 Hz electrical field stimulation-induced bladder contraction by measuring tension of isolated bladder contraction at 1 uM (reference value: 2.21 +/- 0.26 g)
Chain of Muscarinic acetylcholine receptor M3 (Rattus norvegicus) (P08483 whole entry, looked up): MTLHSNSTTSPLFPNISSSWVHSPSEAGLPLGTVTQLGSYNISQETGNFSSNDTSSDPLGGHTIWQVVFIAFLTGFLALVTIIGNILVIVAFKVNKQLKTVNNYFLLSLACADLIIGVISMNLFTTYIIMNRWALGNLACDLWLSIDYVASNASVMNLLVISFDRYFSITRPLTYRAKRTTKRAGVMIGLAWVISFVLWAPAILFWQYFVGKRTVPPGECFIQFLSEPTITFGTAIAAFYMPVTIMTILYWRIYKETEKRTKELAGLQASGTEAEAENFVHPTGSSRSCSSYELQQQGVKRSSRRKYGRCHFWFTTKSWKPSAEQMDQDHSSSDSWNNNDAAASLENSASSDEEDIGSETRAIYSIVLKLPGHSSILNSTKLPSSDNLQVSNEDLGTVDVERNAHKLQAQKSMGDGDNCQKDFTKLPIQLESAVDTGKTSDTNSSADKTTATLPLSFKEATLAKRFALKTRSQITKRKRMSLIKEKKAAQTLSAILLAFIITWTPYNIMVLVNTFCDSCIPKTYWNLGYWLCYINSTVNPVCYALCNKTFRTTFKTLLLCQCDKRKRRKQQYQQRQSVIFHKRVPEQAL
Outline: (§1)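 Female Sprague-Dawley rats, 9–10 weeks old. Longitudinal bladder strips (~10×2 mm) in Krebs at 37°C, gassed with 95% O2/5% CO2. EFS at 8 Hz, 10 s trains, 0.3 ms pulses, voltage set to give about half-maximal response. Drug added cumulatively at 1, 3 and 10 μM, 10 stimulations per concentration. Contraction = peak minus basal tone, averaged over the last 3 contractions and compared with pre-drug value (n=7).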

[2] = molecular target: Muscarinic acetylcholine receptor M3 (Homo sapiens) (UniProt P20309); test: Positive allosteric modulation of recombinant human muscarinic acetylcholine receptor M3 expressed in CHOK1 cells assessed as increase in carbachol-induced intracellular calcium flux at 10 uM preincubated for 5 mins followed by carbachol addition by Fluo4-AM dye based FLIPR assay relative to carbachol; assay type: functional, cell-based; conditions: CHO-K1
Chain of Muscarinic acetylcholine receptor M3 (Homo sapiens) (P20309 whole entry, looked up): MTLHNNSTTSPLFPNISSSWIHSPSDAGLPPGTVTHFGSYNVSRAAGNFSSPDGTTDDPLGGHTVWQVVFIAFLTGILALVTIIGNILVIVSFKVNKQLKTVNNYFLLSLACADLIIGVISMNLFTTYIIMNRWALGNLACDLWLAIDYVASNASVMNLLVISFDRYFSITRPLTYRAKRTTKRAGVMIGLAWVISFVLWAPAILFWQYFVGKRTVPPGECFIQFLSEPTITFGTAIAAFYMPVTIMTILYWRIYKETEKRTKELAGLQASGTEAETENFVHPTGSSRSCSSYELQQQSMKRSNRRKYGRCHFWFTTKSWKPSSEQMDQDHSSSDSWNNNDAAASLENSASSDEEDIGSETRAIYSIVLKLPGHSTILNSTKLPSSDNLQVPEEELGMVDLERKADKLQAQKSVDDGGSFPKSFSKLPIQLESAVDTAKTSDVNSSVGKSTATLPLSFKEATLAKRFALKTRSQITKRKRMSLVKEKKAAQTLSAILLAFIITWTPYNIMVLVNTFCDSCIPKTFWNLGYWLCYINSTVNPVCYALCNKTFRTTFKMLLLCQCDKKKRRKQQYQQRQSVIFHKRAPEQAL
Outline: (§2)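 CHO-K1 cells stably expressing human or rat M1–M5; M2 and M4 lines also co-express human Gα16. Cells loaded with 3.1 μM Fluo-4 AM in HBSS/20 mM HEPES pH 7.5/BSA/2.5 mM probenecid for ~2 h at room temperature. Test substance at 10 μM final, then carbachol (0.0024 nM–100 μM) ~5 min later; Ca2+ read by FLIPR Tetra. Fold shift = carbachol EC50 without / with test substance, from logistic fits.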

[3] = molecular target: T1, Muscarinic acetylcholine receptor M1 (Rattus norvegicus) (UniProt P08482); test: Positive allosteric modulation of recombinant rat muscarinic acetylcholine receptor M1 expressed in CHOK1 cells assessed as increase in carbachol-induced intracellular calcium flux at 10 uM preincubated for 5 mins followed by carbachol addition by Fluo4-AM dye based FLIPR assay relative to carbachol; assay type: functional, cell-based; conditions: CHO-K1; outline: as §2
T1 sequence (whole entry): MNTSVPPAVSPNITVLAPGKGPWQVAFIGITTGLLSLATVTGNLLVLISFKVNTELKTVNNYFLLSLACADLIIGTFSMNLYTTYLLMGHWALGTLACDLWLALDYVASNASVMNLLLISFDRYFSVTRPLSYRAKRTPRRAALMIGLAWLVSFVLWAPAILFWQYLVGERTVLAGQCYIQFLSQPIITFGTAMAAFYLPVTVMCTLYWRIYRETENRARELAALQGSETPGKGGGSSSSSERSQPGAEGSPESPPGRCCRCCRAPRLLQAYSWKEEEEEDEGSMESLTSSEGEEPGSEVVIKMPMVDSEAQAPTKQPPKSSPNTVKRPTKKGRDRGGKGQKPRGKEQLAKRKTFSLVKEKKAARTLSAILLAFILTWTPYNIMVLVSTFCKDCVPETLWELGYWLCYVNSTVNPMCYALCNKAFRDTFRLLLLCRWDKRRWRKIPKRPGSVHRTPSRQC

[4] = molecular target: T2, Muscarinic acetylcholine receptor M5 (Rattus norvegicus) (UniProt P08911); test: Positive allosteric modulation of recombinant rat muscarinic acetylcholine receptor M5 expressed in CHOK1 cells assessed as increase in carbachol-induced intracellular calcium flux at 10 uM preincubated for 5 mins followed by carbachol addition by Fluo4-AM dye based FLIPR assay relative to carbachol; assay type: functional, cell-based; conditions: CHO-K1; outline: as §2
T2 sequence (whole entry): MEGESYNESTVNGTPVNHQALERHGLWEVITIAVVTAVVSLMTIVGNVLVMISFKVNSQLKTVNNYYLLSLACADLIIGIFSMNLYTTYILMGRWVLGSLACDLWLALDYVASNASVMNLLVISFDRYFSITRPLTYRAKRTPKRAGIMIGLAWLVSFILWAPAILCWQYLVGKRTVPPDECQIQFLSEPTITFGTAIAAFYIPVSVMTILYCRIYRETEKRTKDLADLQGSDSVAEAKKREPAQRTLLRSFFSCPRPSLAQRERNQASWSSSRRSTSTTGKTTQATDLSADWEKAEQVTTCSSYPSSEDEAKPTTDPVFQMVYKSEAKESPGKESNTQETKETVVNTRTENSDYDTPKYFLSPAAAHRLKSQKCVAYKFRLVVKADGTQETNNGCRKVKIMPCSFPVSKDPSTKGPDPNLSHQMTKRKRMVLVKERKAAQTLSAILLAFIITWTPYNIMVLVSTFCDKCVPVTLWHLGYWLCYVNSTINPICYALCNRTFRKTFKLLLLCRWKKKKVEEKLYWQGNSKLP

[5] = Cmax in Crl:CD(SD) rat at 1 mg/kg, po measured up to 24 hrs by LC-MS/MS analysis; assay type: ADME, organism-based; parameters: dose 1 mg/kg, route oral; conditions: in vivo
Outline: (§3)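 Male Crl:CD(SD) rats, 8 weeks old, food deprived (n=4); iv 0.3 mg/kg or po 1 mg/kg in DMF/propylene glycol/water for injection (1/1/8) containing 1 M NaOH (2 equivalents). Plasma sampled to 24 h, assayed by validated LC-MS/MS. Parameters from each animal by noncompartmental analysis, reported as means.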

[6] = Tmax in Crl:CD(SD) rat at 1 mg/kg, po measured up to 24 hrs by LC-MS/MS analysis; assay type: ADME, organism-based; conditions: in vivo; outline: as §3
[7] = Half life in Crl:CD(SD) rat at 0.3 mg/kg, iv measured up to 24 hrs by LC-MS/MS analysis; assay type: ADME, organism-based; conditions: in vivo; outline: as §3
[8] = Total clearance in Crl:CD(SD) rat at 0.3 mg/kg, iv measured up to 24 hrs by LC-MS/MS analysis; assay type: ADME, organism-based; conditions: in vivo; outline: as §3
[9] = Volume of distribution at steady state in Crl:CD(SD) rat at 0.3 mg/kg, iv measured up to 24 hrs by LC-MS/MS analysis; assay type: ADME, organism-based; conditions: in vivo, read-out: Vdss; outline: as §3
[10] = Oral bioavailability in Crl:CD(SD) rat at 1 mg/kg measured up to 24 hrs by LC-MS/MS analysis; assay type: ADME, organism-based; conditions: in vivo; outline: as §3
[11] = molecular target: Muscarinic acetylcholine receptor M3 (Rattus norvegicus) (UniProt P08483); test: Positive allosteric modulation of muscarinic acetylcholine receptor M3 in Sprague-Dawley rat urinary bladder assessed as increase in 8 Hz electrical field stimulation-induced bladder contraction by measuring tension of isolated bladder contraction at 10 uM (reference value: 2.21 +/- 0.26 g); outline: as §1
[12] = molecular target: Muscarinic acetylcholine receptor M3 (Homo sapiens) (UniProt P20309); test: Positive allosteric modulation of recombinant human muscarinic acetylcholine receptor M3 expressed in CHOK1 cells assessed as increase in carbachol-induced intracellular calcium flux preincubated for 5 mins followed by carbachol addition by Fluo4-AM dye based FLIPR assay; assay type: functional, cell-based; conditions: CHO-K1
Outline: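 Human M3 in CHO-K1 cells, Fluo-4 AM loaded (3.1 μM, ~2 h, room temperature). Test substance at 0.01–30 μM added ~5 min before a carbachol concentration series (0.0024 nM–100 μM); Ca2+ flux read on FLIPR Tetra to give carbachol concentration-response curves, with DMSO as vehicle.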

Activity [1]: 2.34 g
fold change (FC) [2]: 269
fold change (FC) [3]: 2.1
fold change (FC) [4]: 110
Cmax [5]: 85.3 ng/mL
Tmax [6]: 18.6 min
half-life [7]: 146 min
clearance [8]: 15.3 mL/min/kg
Vd [9]: 1.59 L/kg
bioavailability [10]: 19%
Activity [11]: 3.49 g
Activity [12]: Dose-dependent effect
Compound: CC[C@@H]1CCCN1Cc1sc(NC(=O)c2cnc(N3CCC(C(=O)O)CC3)cn2)nc1-c1ccc(OC)c(C(F)(F)F)c1.Cl.Cl
